# Measured values reported in PMC5392356 (Nature chemical biology, 2017).
# How the values were obtained:
# VCB and Brd4^BD2 = VCB and Brd4^BD2 (Homo sapiens, UniProt O60885+P40337); test: ITC, VCB titrated into PROTAC:BD complex; assay type: binding
# Brd4 [1] = target: T1, Brd4 (Homo sapiens, UniProt O60885); test: BET protein degradation in HeLa cells, Western blot; assay type: cell-based; conditions: 24 h, 1–3 μM
# How it was run: (§1)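 HeLa cells were kept in DMEM with 10% FBS, […], penicillin/streptomycin at 37 °C, 5% CO2. They were seeded in six-well plates and treated the next day. They were PBS-washed and lysed on ice in RIPA with protease inhibitors, Benzonase and 0.5 mM MgCl2, then sonicated and centrifuged. Protein was quantified by BCA. Immunoblots used Brd2, Brd3, Brd4 and β-actin antibodies with IRDye 800CW secondaries; band intensities were quantified on an Odyssey imager.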
# Brd2 [2] = target: T2, Brd2 (Homo sapiens, UniProt P25440); test: as above; assay type: cell-based; conditions: 24 h
# How it was run: as §1
# Brd3 [3] = target: T3, Brd3 (Homo sapiens, UniProt Q15059); test: as above; assay type: cell-based; conditions: 24 h
# How it was run: as §1
# Brd4 [4] = target: T1, Brd4; test: Isobaric tagging; assay type: cell-based; conditions: HeLa cells, AT1 1 µM, 24 h; 5,674 proteins quantified
# Brd2 [5] = target: T2, Brd2; test: Isobaric tagging; assay type: cell-based; conditions: HeLa cells, 24 h, proteomics
# Brd3 [6] = target: T3, Brd3; test: Isobaric tagging; assay type: cell-based; conditions: HeLa cells, 24 h, proteomics
# [7] = ITC 25 °C, VCB into PROTAC:Brd4^BD2 vs VCB into PROTAC
# Sequence of VCB and Brd4^BD2 (P40337 54-213, other chains not shown): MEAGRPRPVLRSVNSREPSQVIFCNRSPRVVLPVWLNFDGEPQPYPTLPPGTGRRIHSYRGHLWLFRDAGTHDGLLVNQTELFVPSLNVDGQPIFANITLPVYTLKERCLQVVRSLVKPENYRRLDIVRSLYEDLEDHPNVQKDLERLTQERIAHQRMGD
# Sequence of VCB and Brd4^BD2 (Q15370 1-104, other chains not shown, further chain): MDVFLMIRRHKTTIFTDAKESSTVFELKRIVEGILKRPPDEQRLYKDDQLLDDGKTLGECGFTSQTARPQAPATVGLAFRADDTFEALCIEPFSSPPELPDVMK
# Sequence of VCB and Brd4^BD2 (Q15369 17-112, other chains not shown, further chain): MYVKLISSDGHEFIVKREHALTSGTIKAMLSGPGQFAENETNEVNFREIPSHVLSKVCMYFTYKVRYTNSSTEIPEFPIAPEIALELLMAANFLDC
# T3 sequence (Q15059 whole entry): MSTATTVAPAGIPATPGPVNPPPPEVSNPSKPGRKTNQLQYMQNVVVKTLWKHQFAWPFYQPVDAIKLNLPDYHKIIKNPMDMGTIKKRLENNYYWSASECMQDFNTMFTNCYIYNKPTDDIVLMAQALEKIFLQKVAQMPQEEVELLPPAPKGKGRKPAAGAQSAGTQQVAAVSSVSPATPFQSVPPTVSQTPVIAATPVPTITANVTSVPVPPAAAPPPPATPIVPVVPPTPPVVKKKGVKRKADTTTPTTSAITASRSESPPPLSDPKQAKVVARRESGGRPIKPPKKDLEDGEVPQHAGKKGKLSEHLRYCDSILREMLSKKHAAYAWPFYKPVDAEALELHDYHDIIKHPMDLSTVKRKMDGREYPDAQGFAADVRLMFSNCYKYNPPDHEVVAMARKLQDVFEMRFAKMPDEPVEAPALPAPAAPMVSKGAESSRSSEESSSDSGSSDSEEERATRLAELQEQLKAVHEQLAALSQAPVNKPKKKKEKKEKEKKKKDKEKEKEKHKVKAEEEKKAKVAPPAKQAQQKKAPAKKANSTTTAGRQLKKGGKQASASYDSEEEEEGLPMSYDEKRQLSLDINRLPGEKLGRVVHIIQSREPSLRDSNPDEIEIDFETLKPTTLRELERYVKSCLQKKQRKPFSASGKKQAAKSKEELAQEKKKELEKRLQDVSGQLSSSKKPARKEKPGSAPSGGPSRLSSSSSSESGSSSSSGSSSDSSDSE
# T2 sequence (P25440 whole entry): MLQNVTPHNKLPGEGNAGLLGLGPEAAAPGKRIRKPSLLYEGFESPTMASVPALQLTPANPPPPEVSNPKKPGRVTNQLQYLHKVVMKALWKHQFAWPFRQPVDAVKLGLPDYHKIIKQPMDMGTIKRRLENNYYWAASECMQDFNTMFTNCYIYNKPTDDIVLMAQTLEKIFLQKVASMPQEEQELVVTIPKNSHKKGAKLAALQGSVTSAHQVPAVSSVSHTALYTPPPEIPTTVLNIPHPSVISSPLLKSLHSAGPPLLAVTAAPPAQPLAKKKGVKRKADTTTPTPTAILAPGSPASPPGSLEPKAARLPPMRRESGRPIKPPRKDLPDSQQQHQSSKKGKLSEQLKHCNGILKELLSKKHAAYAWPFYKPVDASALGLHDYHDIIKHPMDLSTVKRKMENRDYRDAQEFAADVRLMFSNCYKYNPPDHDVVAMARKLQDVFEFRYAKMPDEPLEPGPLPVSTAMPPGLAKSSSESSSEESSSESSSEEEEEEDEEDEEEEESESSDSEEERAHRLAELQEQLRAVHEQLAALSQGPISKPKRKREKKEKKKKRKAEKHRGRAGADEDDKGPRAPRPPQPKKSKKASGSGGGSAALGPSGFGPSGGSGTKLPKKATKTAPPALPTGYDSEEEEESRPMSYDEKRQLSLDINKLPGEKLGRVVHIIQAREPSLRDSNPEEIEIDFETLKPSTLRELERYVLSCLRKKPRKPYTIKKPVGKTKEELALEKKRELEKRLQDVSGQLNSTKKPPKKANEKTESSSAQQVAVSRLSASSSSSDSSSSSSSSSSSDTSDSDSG
smiles,measurement,setting,value
"CC(=O)N[C@H](C(=O)N1C[C@H](O)C[C@H]1C(=O)NCc1ccc(-c2scnc2C)cc1)C(C)(C)SCCCCCCNC(=O)C[C@@H]1N=C(c2ccc(Cl)cc2)c2c(sc(C)c2C)-n2c(C)nnc21 [AT1, (2S,4R)-1-((R)-2-acetamido-3-((6-(2-((S)-4-(4-chlorophenyl)-2,3,9-trimethyl-6H-thieno[3,2-f][1,2,4]triazolo[4,3-a][1,4]diazepin-6-yl)acetamido)hexyl)thio)-3-methylbutanoyl)-4-hydroxy-N-(4-(4-methylthiazol-5-yl)benzyl)pyrrolidine-2-carboxamide]",ΔpKd (pKd ternary − pKd binary),VCB and Brd4^BD2; [7],0.84 ± 0.07
same,"α (cooperativity, Kd binary/Kd ternary)",VCB and Brd4^BD2; [7],7
same,"ΔG (binary + ternary), stability of ternary complex","VCB and Brd4^BD2; ITC, Brd4^BD2",-20.2 ± 0.2 kcal/mol
same,Brd4 protein level by immunoblot,Brd4 [1],depletion of Brd4
same,activity against Brd2 (protein level by immunoblot),Brd2 [2],negligible activity
same,activity against Brd3 (protein level by immunoblot),Brd3 [3],negligible activity
same,Brd4 protein level after treatment (depleted to),Brd4 [4],~ 40%
same,effect on protein level of Brd2,Brd2 [5],no effect on protein levels
same,effect on protein level of Brd3,Brd3 [6],no effect on protein levels
